Reference: paper PMC3900297 (Biotechnology and applied biochemistry, 2013)
Values joined by “and” are separate entries in the source; they are usually repeats but may differ in a detail not shown here. Equal values may be shown once. Read-outs that look alike come from different tables or passages of the source.

Experiments:
[1] = target: CYP261D1 (P450-PE36); assay: absorbance spectral titration; format: binding, Moritella sp. PE36; conditions: 0.1 M Na-Hepes pH 7.4, 0.5 mM EDTA, 25 °C, ambient pressure
In short: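 Recombinant His-tagged enzyme was expressed with […] and 0.5 mM IPTG for 48 h at 30 °C, then Ni-NTA purified. (+) and (−) forms were separated on cation-exchange and DEAE resins and dialyzed into Hepes/glycerol/KCl/TCEP. Titration spectra were taken in a stirred, thermostated cell and analysed by PCA/SVD against high-spin, low-spin and P420 standards. Spin-state changes were fitted to the tight-binding (square-root) equation.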

[2] = target: T1, CYP261C1 (P450-SS9) (Photobacterium profundum, UniProt Q6LGK6); assay: absorbance spectral titration; format: binding; conditions: μM
T1 sequence (Q6LGK6 1-480): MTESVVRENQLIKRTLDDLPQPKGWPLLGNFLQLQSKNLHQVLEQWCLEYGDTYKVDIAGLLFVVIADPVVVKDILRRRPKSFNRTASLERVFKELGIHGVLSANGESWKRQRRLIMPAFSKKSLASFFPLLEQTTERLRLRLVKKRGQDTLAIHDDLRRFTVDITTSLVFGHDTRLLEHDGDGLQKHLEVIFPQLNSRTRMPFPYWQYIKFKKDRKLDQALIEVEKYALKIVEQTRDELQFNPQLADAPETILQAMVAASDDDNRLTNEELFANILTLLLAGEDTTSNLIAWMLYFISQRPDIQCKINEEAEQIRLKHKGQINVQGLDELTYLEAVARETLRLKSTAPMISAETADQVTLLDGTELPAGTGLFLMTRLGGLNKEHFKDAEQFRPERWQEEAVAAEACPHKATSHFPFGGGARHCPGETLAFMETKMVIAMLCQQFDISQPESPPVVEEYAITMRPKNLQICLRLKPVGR
In short: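 Recombinant CYP261C1 expressed in E. coli TOPP3, Ni-NTA purified, then separated into (+) and (−) forms on cation/anion exchange. Fatty-acid titrations tracked by absorbance spectra at 25 °C in 0.1 M Na-Hepes pH 7.4 with 0.5 mM EDTA. Spectral series underwent PCA, with least-squares fitting to high-spin, low-spin and P420 standards. Kd came from the tight-binding (square-root) equation.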

| Kd ([1]; read-out: Myristic acid / KD, (+) conformer) | Kd ([1]; read-out: Myristic acid / KD, (−) conformer) | Kd ([2]; Myristic acid / KD) | Compound | Kd ([1]; read-out: Arachidonic acid / KD, (+) conformer) | Kd ([1]; read-out: Arachidonic acid / KD, (−) conformer) | Kd ([2]; Arachidonic acid / KD) |
| --- | --- | --- | --- | --- | --- | --- |
| – | – | – | CCCCC/C=C\C/C=C\C/C=C\C/C=C\CCCC(=O)O [Arachidonic acid] | 3.1 ± 0.6 µM | 8.9 ± 2.2 µM | 9.7 µM and 10.4 µM |
| 2.4 ± 0.7 µM | 3 ± 1 µM | 8.1 µM and 3.6 µM | CCCCCCCCCCCCCC(=O)O [Myristic acid] | – | – | – |
